Results gathered from unrelated publications.
≈ marks a conversion by molar mass, not a printed value.

The EC50 of `NC(=O)c1cccnc1` is reported as roughly 1000 µM (tissue relaxation, agonist; rat).
`Cc1ccc(C(CS(=O)(=O)c2ccccc2)=NNC2=NC(=O)C(=NNc3ccccc3)S2)cc1` has a viability of 41.2% (WM 266-4; cell growth or viability, MTT; 25 µM, 48 h).
`COc1cc2ncnc(NN=C3C(=O)Nc4ccc(F)cc43)c2cc1OC` gave an inhibition of 19.2% (ZR75; cell growth or viability; 10 µM).
The MIC of `O=c1[nH]c(NCc2ccc(Cl)c(Cl)c2)nc2ncn(CCN3CCOCC3)c12` is reported as 16 µg/mL (≈ 37.8 µM) (Lacticaseibacillus casei; microbial growth, agar dilution; 48 h).
For `CCN(CC)CCNC(=O)c1c(C)[nH]c(/C=C2\C(=O)Nc3ccc(F)cc32)c1C`, the inhibition was 90.7% (ZR75; cell growth or viability; 30 µM).
For `Cc1ncc([N+](=O)[O-])n1CCO`, the MIC was greater than 16 µg/mL (Lacticaseibacillus casei; microbial growth, agar dilution; 48 h).
For `NC(=S)NN=C(CS(=O)(=O)c1ccccc1)c1ccc(F)cc1`, the viability was 31.3% (WM 266-4; cell growth or viability, MTT; 25 µM, 48 h).
With `C[C@@H](c1ncncc1F)[C@](O)(Cn1cncn1)c1ccc(F)cc1F` the IC50 was 2.69 µM (Acanthamoeba castellanii; parasite growth, resazurin; 96 h).
For `Nc1ccc(S(=O)(=O)Nc2ncccn2)cc1`, the IC50 was 27.3 µM (Toxoplasma gondii; parasite growth; human Fibroblast; intracellular).
For `Cc1ccc(C(CS(=O)(=O)c2ccccc2)=NN=C2N=C(c3ccc(Br)cc3)CS2)cc1`, the viability was 31.7% (WM 266-4; cell growth or viability, MTT; 100 µM, 48 h).
For `COc1ccc(-c2nc(NN=C3C(=O)Nc4ccccc43)c3ccccc3n2)cc1OC`, the inhibition was 54.9% (ZR75; cell growth or viability; 30 µM).
`CC(C)(C)C1=CC(=NNc2ccc(C#N)cc2)C=C(C(C)(C)C)C1=O` gave an IC50 of 3.8 µM (Toxoplasma gondii; parasite growth, fluorescence; 5 days, intracellular).
